How the values were obtained:
Type in all cases: functional
HOP-62 = assay: Growth inhibition of human HOP62 cells at 10 uM after 48 hrs by sulforhodamine B assay; settings: HOP-62, 48 h, read-out: GI
Summary of the method: (§1)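 NCI one-dose primary screen at 10 (printed mM) across the 60-line panel. Cells in RPMI 1640 with 5% FBS and 2 mM L-glutamine, plated at 5000–40,000 cells/well and incubated 24 h before dosing. Exposure 48 h at 37 °C, 5% CO2. Adherent cells were fixed with cold TCA, suspension cells fixed after settling. SRB stain, absorbance 515 nm. Reported as percent growth of treated cells relative to control.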

OVCAR-8 = assay: Cytotoxicity against human OVCAR8 cells after 48 hrs by sulforhodamine B assay; settings: OVCAR-8, 48 h
Summary of the method: (§2)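 NCI 60-panel screen. Cells were grown in RPMI 1640 with 5% FBS and L-glutamine and plated at 5000–40,000 cells/well according to doubling time. They were preincubated 24 h at 37 °C, 5% CO2, then exposed 48 h to five 10-fold dilutions. Adherent cells were fixed with cold TCA, final 10%; suspension cells were fixed after settling. Cells were stained with 0.4% SRB and read at 515 nm. Tz/C/Ti growth curves gave GI50, TGI and LC50.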

CAKI-1 = assay: Cytotoxicity against human Caki1 cells after 48 hrs by sulforhodamine B assay; settings: CAKI-1, 48 h; summary of the method: as §2
MCF7 = assay: Growth inhibition of human MCF7 cells at 10 uM after 48 hrs by sulforhodamine B assay; settings: MCF7, 48 h, read-out: GI; summary of the method: as §1
MDA-MB-231 = assay: Growth inhibition of human MDA-MB-231 cells at 10 uM after 48 hrs by sulforhodamine B assay; settings: MDA-MB-231, 48 h, read-out: GI; summary of the method: as §1
HT-29 = assay: Cytotoxicity against human HT-29 cells after 48 hrs by sulforhodamine B assay; settings: HT-29, 48 h; summary of the method: as §2
U-251 [1] = assay: Growth inhibition of human U251 cells at 10 uM after 48 hrs by sulforhodamine B assay; settings: U-251, 48 h, read-out: GI
Summary of the method: (§3)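 NCI-60 single-dose screen. Cells grown in RPMI 1640 with 5% FBS and L-glutamine, plated at 5000–40,000 cells/well by doubling time, and preincubated 24 h at 37 °C, 5% CO2. Compound stocks in DMSO, added at one concentration, then incubated 48 h. Adherent cells fixed with cold TCA (10% final), stained with 0.4% SRB, dye solubilized in 10 mM Tris base, A515 read. Reported as percent growth relative to untreated control.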

CCRF-CEM [2] = assay: Cytotoxicity against human CCRF-CEM cells after 48 hrs by sulforhodamine B assay; summary of the method: as §2
UACC-62 = assay: Growth inhibition of human UACC62 cells at 10 uM after 48 hrs by sulforhodamine B assay; settings: UACC-62, 48 h, read-out: GI; summary of the method: as §3
ACHN = assay: Growth inhibition of human ACHN cells at 10 uM after 48 hrs by sulforhodamine B assay; settings: read-out: GI; summary of the method: as §1
Malme-3M = assay: Growth inhibition of human MALME-3M cells at 10 uM after 48 hrs by sulforhodamine B assay; settings: read-out: GI; summary of the method: as §1
SN12C = assay: Cytotoxicity against human SN12C cells after 48 hrs by sulforhodamine B assay; summary of the method: as §2
COLO 205 [3] = assay: Growth inhibition of human COLO205 cells at 10 uM after 48 hrs by sulforhodamine B assay; settings: COLO 205, 48 h, read-out: GI; summary of the method: as §1
BT-549 = assay: Cytotoxicity against human BT549 cells after 48 hrs by sulforhodamine B assay; settings: BT-549, 48 h; summary of the method: as §2
SK-OV-3 = assay: Growth inhibition of human SKOV3 cells at 10 uM after 48 hrs by sulforhodamine B assay; settings: SK-OV-3, 48 h, read-out: GI; summary of the method: as §3
CCRF-CEM [4] = assay: Growth inhibition of human CCRF-CEM cells at 10 uM after 48 hrs by sulforhodamine B assay; settings: read-out: GI; summary of the method: as §1
NCI-H322M = assay: Growth inhibition of human NCI-H322M cells at 10 uM after 48 hrs by sulforhodamine B assay; settings: read-out: GI; summary of the method: as §1
COLO 205 [5] = assay: Cytotoxicity against human COLO205 cells after 48 hrs by sulforhodamine B assay; settings: COLO 205, 48 h; summary of the method: as §2
HL-60(TB) = assay: Cytotoxicity against human HL-60(TB) cells after 48 hrs by sulforhodamine B assay; settings: HL-60, 48 h
Summary of the method: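 NCI 60-panel five-dose assay. Cells are grown in RPMI 1640 with 5% FBS and L-glutamine. They are plated at 5000–40,000 cells/well according to doubling time and pre-incubated 24 h at 37 °C, 5% CO2. DMSO-stock compound is added at five 10-fold or ½-log dilutions for 48 h. Settled suspension cells are fixed, then SRB-stained and read at 515 nm. Percent growth is computed from time-zero, control and treated absorbances, and LC50 is taken where protein falls 50% below the starting level.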

KM12 = assay: Cytotoxicity against human KM12 cells after 48 hrs by sulforhodamine B assay; settings: KM12, 48 h; summary of the method: as §2
U-251 [6] = assay: Cytotoxicity against human U251 cells after 48 hrs by sulforhodamine B assay; settings: U-251, 48 h
Summary of the method: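 NCI 60 panel five-dose screen. Cells in RPMI 1640 with 5% FBS and 2 mM L-glutamine, plated at 5000–40,000 cells/well and preincubated 24 h. Compounds were tested at five 10-fold concentrations (0.01–100) for 48 h at 37 °C, 5% CO2. Cells were fixed with TCA and stained with SRB, absorbance 515 nm. GI50, TGI and LC50 were taken from % growth curves against time-zero and control.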

RPMI-8226 = assay: Cytotoxicity against human RPMI8226 cells after 48 hrs by sulforhodamine B assay; settings: RPMI-8226, 48 h; summary of the method: as §2
T47D = assay: Cytotoxicity against human T47D cells after 48 hrs by sulforhodamine B assay; summary of the method: as §2
OVCAR-3 = assay: Growth inhibition of human OVCAR3 cells at 10 uM after 48 hrs by sulforhodamine B assay; settings: OVCAR-3, 48 h, read-out: GI; summary of the method: as §1
EKVX = assay: Cytotoxicity against human EKVX cells after 48 hrs by sulforhodamine B assay; summary of the method: as §2
TK-10 = assay: Growth inhibition of human TK10 cells at 10 uM after 48 hrs by sulforhodamine B assay; settings: TK-10, 48 h, read-out: GI; summary of the method: as §3
[7] = read-out: LC50 (the source's name)

For O=C(CCc1nnc(-c2ccc(Cl)cc2Cl)o1)c1nc2ccccc2[nH]1, the inhibition of growth at 10 µM (HOP-62) was 28.4%, the GI50 (OVCAR-8) was 9.26 µM and the TGI (OVCAR-8) was 100 µM. It also gave a CC50 (OVCAR-8; [7]) of 100 µM, a GI50 (CAKI-1) of 3.49 µM and a TGI (CAKI-1) of 41.1 µM. The CC50 (CAKI-1; [7]) was 100 µM, the inhibition of growth at 10 µM (MCF7) was 55.3% and the inhibition of growth at 10 µM (MDA-MB-231) was 61.7%. The GI50 (HT-29) was 3.77 µM, the TGI (HT-29) was 55.1 µM and the CC50 (HT-29; [7]) was 100 µM. For the same compound, the inhibition of growth at 10 µM (U-251 [1]) was 47.5%, the GI50 (CCRF-CEM [2]) was 4.86 µM and the TGI (CCRF-CEM [2]) was 66 µM. For the same compound, the CC50 (CCRF-CEM [2]; [7]) was 100 µM, the inhibition of growth at 10 µM (UACC-62) was 57.7% and the inhibition of growth at 10 µM (ACHN) was 18.7%. The inhibition of growth at 10 µM (Malme-3M) was 20.7%, the GI50 (SN12C) was 6.22 µM and the TGI (SN12C) was 56.9 µM. It also gave a CC50 (SN12C; [7]) of 100 µM, an inhibition of growth at 10 µM (COLO 205 [3]) of 37.4% and a GI50 (BT-549) of 7.54 µM. For the same compound, the TGI (BT-549) was 92.5 µM, the CC50 (BT-549; [7]) was 100 µM and the inhibition of growth at 10 µM (SK-OV-3) was 35.2%. For the same compound, the inhibition of growth at 10 µM (CCRF-CEM [4]) was 52.7%, the inhibition of growth at 10 µM (NCI-H322M) was 24% and the GI50 (COLO 205 [5]) was 2.66 µM. It also gave a TGI (COLO 205 [5]) of 7.08 µM, a CC50 (COLO 205 [5]; [7]) of 100 µM and a GI50 (HL-60(TB)) of 2.23 µM. It also gave a TGI (HL-60(TB)) of 19.3 µM, a CC50 (HL-60(TB); [7]) of 100 µM and a GI50 (KM12) of 3.16 µM. The TGI (KM12) was 11 µM, the CC50 (KM12; [7]) was 100 µM and the GI50 (U-251 [6]) was 10.9 µM. The TGI (U-251 [6]) was 77.6 µM, the CC50 (U-251 [6]; [7]) was 100 µM and the GI50 (RPMI-8226) was 3.61 µM. It also gave a TGI (RPMI-8226) of 23.3 µM, a CC50 (RPMI-8226; [7]) of 100 µM and a GI50 (T47D) of 3.34 µM. The TGI (T47D) was 60 µM, the CC50 (T47D; [7]) was 100 µM and the inhibition of growth at 10 µM (OVCAR-3) was 33.6%. It also gave a GI50 (EKVX) of 5.48 µM, a TGI (EKVX) of 100 µM and a CC50 (EKVX; [7]) of 100 µM. The inhibition of growth at 10 µM (TK-10) was 36%.
